Source: ChEMBL document CHEMBL1926577, “Novel 1,3,4-heterodiazole analogues: synthesis and in-vitro antitumor activity” (2012)

Assays:
Assay type in all cases: functional
[1] = tested on: SNB-75; assay: Growth inhibition of human SNB75 cells at 10 uM after 48 hrs by coulter counter method; conditions: SNB-75, 48 h, read-out: GI
Procedure, shortened: (§1)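 NCI 60-cell-line panel, single dose. Compound dissolved first in DMSO, then diluted in phosphate-buffered saline so that every final dilution held under 1% DMSO. Duplicate wells received cells at 6 × 10⁴ cells/ml. Controls held PBS/DMSO at the same dilution. Plates were incubated 48 h at 37 °C under 5% CO₂. Cells were then diluted 10-fold in saline and counted on a Coulter counter, with counts corrected for the dilution. Results are given as percent growth inhibition.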

[2] = tested on: T47D; assay: Growth inhibition of human T47D cells at 10 uM after 48 hrs by coulter counter method; conditions: read-out: GI; procedure, shortened: as §1
[3] = tested on: SN12C; assay: Growth inhibition of human SN12C cells at 10 uM after 48 hrs by coulter counter method; conditions: read-out: GI; procedure, shortened: as §1
[4] = tested on: MDA-MB-468; assay: Growth inhibition of human MDA-MB-468 cells at 10 uM after 48 hrs by coulter counter method; conditions: MDA-MB-468, 48 h, read-out: GI; procedure, shortened: as §1
[5] = tested on: HCT-116; assay: Growth inhibition of human HCT116 cells at 10 uM after 48 hrs by coulter counter method; conditions: HCT-116, 48 h, read-out: GI; procedure, shortened: as §1
[6] = tested on: SK-MEL-5; assay: Growth inhibition of human SK-MEL-5 cells at 10 uM after 48 hrs by coulter counter method; conditions: SK-MEL-5, 48 h, read-out: GI; procedure, shortened: as §1
[7] = tested on: Malme-3M; assay: Growth inhibition of human MALME-3M cells at 10 uM after 48 hrs by coulter counter method; conditions: read-out: GI; procedure, shortened: as §1
[8] = tested on: LOX IMVI; assay: Growth inhibition of human LOXIMVI cells at 10 uM after 48 hrs by coulter counter method; conditions: read-out: GI; procedure, shortened: as §1
[9] = tested on: ACHN; assay: Growth inhibition of human ACHN cells at 10 uM after 48 hrs by coulter counter method; conditions: read-out: GI; procedure, shortened: as §1
[10] = tested on: OVCAR-8; assay: Growth inhibition of human OVCAR8 cells at 10 uM after 48 hrs by coulter counter method; conditions: OVCAR-8, 48 h, read-out: GI; procedure, shortened: as §1
[11] = tested on: MOLT-4; assay: Growth inhibition of human MOLT4 cells at 10 uM after 48 hrs by coulter counter method; conditions: MOLT-4, 48 h, read-out: GI; procedure, shortened: as §1
[12] = tested on: M14; assay: Growth inhibition of human M14 cells at 10 uM after 48 hrs by coulter counter method; conditions: M14, 48 h, read-out: GI; procedure, shortened: as §1
[13] = tested on: NCI/ADR-RES; assay: Growth inhibition of human NCI/ADR-RES cells at 10 uM after 48 hrs by coulter counter method; conditions: read-out: GI; procedure, shortened: as §1
[14] = tested on: RPMI-8226; assay: Growth inhibition of human RPMI8226 cells at 10 uM after 48 hrs by coulter counter method; conditions: RPMI-8226, 48 h, read-out: GI; procedure, shortened: as §1
[15] = tested on: UACC-62; assay: Growth inhibition of human UACC62 cells at 10 uM after 48 hrs by coulter counter method; conditions: UACC-62, 48 h, read-out: GI; procedure, shortened: as §1
[16] = tested on: BT-549; assay: Growth inhibition of human BT549 cells at 10 uM after 48 hrs by coulter counter method; conditions: BT-549, 48 h, read-out: GI; procedure, shortened: as §1
[17] = tested on: UACC-257; assay: Growth inhibition of human UACC257 cells at 10 uM after 48 hrs by coulter counter method; conditions: UACC-257, 48 h, read-out: GI; procedure, shortened: as §1
[18] = tested on: PC-3; assay: Growth inhibition of human PC3 cells at 10 uM after 48 hrs by coulter counter method; conditions: PC-3, 48 h, read-out: GI; procedure, shortened: as §1
[19] = tested on: IGROV-1; assay: Growth inhibition of human IGROV1 cells at 10 uM after 48 hrs by coulter counter method; conditions: IGROV-1, 48 h, read-out: GI; procedure, shortened: as §1
[20] = tested on: KM12; assay: Growth inhibition of human KM12 cells at 10 uM after 48 hrs by coulter counter method; conditions: KM12, 48 h, read-out: GI; procedure, shortened: as §1
[21] = tested on: SF-295; assay: Growth inhibition of human SF295 cells at 10 uM after 48 hrs by coulter counter method; conditions: SF-295, 48 h, read-out: GI; procedure, shortened: as §1
[22] = tested on: EKVX; assay: Growth inhibition of human EKVX cells at 10 uM after 48 hrs by coulter counter method; conditions: read-out: GI; procedure, shortened: as §1
[23] = tested on: SF-268; assay: Growth inhibition of human SF268 cells at 10 uM after 48 hrs by coulter counter method; conditions: SF-268, 48 h, read-out: GI; procedure, shortened: as §1
[24] = tested on: SNB-19; assay: Growth inhibition of human SNB19 cells at 10 uM after 48 hrs by coulter counter method; conditions: SNB-19, 48 h, read-out: GI; procedure, shortened: as §1
[25] = tested on: SR; assay: Growth inhibition of human SR cells at 10 uM after 48 hrs by coulter counter method; conditions: read-out: GI; procedure, shortened: as §1
[26] = tested on: K562; assay: Growth inhibition of human K562 cells at 10 uM after 48 hrs by coulter counter method; conditions: K562, 48 h, read-out: GI; procedure, shortened: as §1
[27] = tested on: SK-MEL-28; assay: Growth inhibition of human SK-MEL-28 cells at 10 uM after 48 hrs by coulter counter method; conditions: SK-MEL-28, 48 h, read-out: GI; procedure, shortened: as §1
[28] = tested on: TK-10; assay: Growth inhibition of human TK10 cells at 10 uM after 48 hrs by coulter counter method; conditions: TK-10, 48 h, read-out: GI; procedure, shortened: as §1
[29] = tested on: NCI-H322M; assay: Growth inhibition of human NCI-H322M cells at 10 uM after 48 hrs by coulter counter method; conditions: read-out: GI; procedure, shortened: as §1
[30] = tested on: U-251; assay: Growth inhibition of human U251 cells at 10 uM after 48 hrs by coulter counter method; conditions: U-251, 48 h, read-out: GI; procedure, shortened: as §1
[31] = tested on: A549; assay: Growth inhibition of human A549 cells at 10 uM after 48 hrs by coulter counter method; conditions: A549, 48 h, read-out: GI; procedure, shortened: as §1
[32] = tested on: MCF7; assay: Growth inhibition of human MCF7 cells at 10 uM after 48 hrs by coulter counter method; conditions: MCF7, 48 h, read-out: GI; procedure, shortened: as §1
[33] = tested on: 786-0; assay: Growth inhibition of human 786-0 cells at 10 uM after 48 hrs by coulter counter method; conditions: 786-0, 48 h, read-out: GI; procedure, shortened: as §1
[34] = tested on: HT-29; assay: Growth inhibition of human HT-29 cells at 10 uM after 48 hrs by coulter counter method; conditions: HT-29, 48 h, read-out: GI; procedure, shortened: as §1
[35] = tested on: HL-60(TB); assay: Growth inhibition of human HL-60(TB) cells at 10 uM after 48 hrs by coulter counter method; conditions: HL-60, 48 h, read-out: GI
Procedure, shortened: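 Single-dose screen on the NCI 60-line panel (leukemia subpanel). Compound is dissolved in DMSO and diluted in PBS, with final DMSO below 1%. Duplicate wells hold 6 × 10⁴ cells/ml at 37 °C, 5% CO₂, for 48 h. Cells are counted by Coulter counter after 10-fold saline dilution. Read-out is percent growth versus PBS/DMSO controls, expressed as % growth inhibition.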

[36] = tested on: CAKI-1; assay: Growth inhibition of human Caki1 cells at 10 uM after 48 hrs by coulter counter method; conditions: CAKI-1, 48 h, read-out: GI; procedure, shortened: as §1
[37] = tested on: NCI-H522; assay: Growth inhibition of human NCI-H522 cells at 10 uM after 48 hrs by coulter counter method; conditions: NCI-H522, 48 h, read-out: GI; procedure, shortened: as §1
[38] = tested on: A498; assay: Growth inhibition of human A498 cells at 10 uM after 48 hrs by coulter counter method; conditions: A498, 48 h, read-out: GI; procedure, shortened: as §1
[39] = tested on: NCI-H226; assay: Growth inhibition of human NCI-H226 cells at 10 uM after 48 hrs by coulter counter method; conditions: NCI-H226, 48 h, read-out: GI; procedure, shortened: as §1
[40] = tested on: CCRF-CEM; assay: Growth inhibition of human CCRF-CEM cells at 10 uM after 48 hrs by coulter counter method; conditions: read-out: GI; procedure, shortened: as §1
[41] = tested on: UO-31; assay: Growth inhibition of human UO31 cells at 10 uM after 48 hrs by coulter counter method; conditions: UO-31, 48 h, read-out: GI; procedure, shortened: as §1
[42] = tested on: MDA-MB-435; assay: Growth inhibition of human MDA-MB-435 cells at 10 uM after 48 hrs by coulter counter method; conditions: MDA-MB-435, 48 h, read-out: GI; procedure, shortened: as §1
[43] = tested on: HCT-15; assay: Growth inhibition of human HCT15 cells at 10 uM after 48 hrs by coulter counter method; conditions: HCT-15, 48 h, read-out: GI; procedure, shortened: as §1
[44] = tested on: SK-MEL-2; assay: Growth inhibition of human SK-MEL-2 cells at 10 uM after 48 hrs by coulter counter method; conditions: SK-MEL-2, 48 h, read-out: GI; procedure, shortened: as §1
[45] = tested on: NCI-H23; assay: Growth inhibition of human NCI-H23 cells at 10 uM after 48 hrs by coulter counter method; conditions: NCI-H23, 48 h, read-out: GI; procedure, shortened: as §1

NC1=CC(N)=NC2SC(c3ccccc3)=NN12 (stereo not given)
inhibition of growth at 10 µM [1]: 11.6% | inhibition of growth at 10 µM [2]: < 10% | inhibition of growth at 10 µM [3]: < 10% | inhibition of growth at 10 µM [4]: < 10% | inhibition of growth at 10 µM [5]: < 10% | inhibition of growth at 10 µM [6]: < 10% | inhibition of growth at 10 µM [7]: < 10% | inhibition of growth at 10 µM [8]: < 10% | inhibition of growth at 10 µM [9]: < 10% | inhibition of growth at 10 µM [10]: < 10% | inhibition of growth at 10 µM [11]: < 10% | inhibition of growth at 10 µM [12]: < 10% | inhibition of growth at 10 µM [13]: < 10% | inhibition of growth at 10 µM [14]: < 10% | inhibition of growth at 10 µM [15]: < 10% | inhibition of growth at 10 µM [16]: < 10% | inhibition of growth at 10 µM [17]: 16.4% | inhibition of growth at 10 µM [18]: < 10% | inhibition of growth at 10 µM [19]: 15.8% | inhibition of growth at 10 µM [20]: < 10% | inhibition of growth at 10 µM [21]: < 10% | inhibition of growth at 10 µM [22]: < 10% | inhibition of growth at 10 µM [23]: < 10% | inhibition of growth at 10 µM [24]: < 10% | inhibition of growth at 10 µM [25]: < 10% | inhibition of growth at 10 µM [26]: < 10% | inhibition of growth at 10 µM [27]: < 10% | inhibition of growth at 10 µM [28]: < 10% | inhibition of growth at 10 µM [29]: < 10% | inhibition of growth at 10 µM [30]: < 10% | inhibition of growth at 10 µM [31]: < 10% | inhibition of growth at 10 µM [32]: < 10% | inhibition of growth at 10 µM [33]: < 10% | inhibition of growth at 10 µM [34]: < 10% | inhibition of growth at 10 µM [35]: < 10% | inhibition of growth at 10 µM [36]: 10.7% | inhibition of growth at 10 µM [37]: < 10% | inhibition of growth at 10 µM [38]: < 10% | inhibition of growth at 10 µM [39]: < 10% | inhibition of growth at 10 µM [40]: < 10% | inhibition of growth at 10 µM [41]: 36.6% | inhibition of growth at 10 µM [42]: < 10% | inhibition of growth at 10 µM [43]: < 10% | inhibition of growth at 10 µM [44]: < 10% | inhibition of growth at 10 µM [45]: < 10%
